Calls of active or inactive are those of the source. No cut-off for these calls is given here.
Tests used:
[1] = system: Plasmodium falciparum; assay: Antiplasmodial activity against chloroquine-susceptible Plasmodium falciparum K2 infected in human erythrocytes assessed as inhibition of [3H]hypoxanthine uptake after 48 hrs; type: functional, organism-based
How it was run: (§1)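 Strains were cultured in A-positive human blood in RPMI 1640 with 10% human serum, 25 mM HEPES and 25 mM NaHCO3, under 10% O2/5% CO2/85% N2 at 37 °C. Microtests used 0.5% parasitemia and 1.5% hematocrit. Tritiated hypoxanthine (1 μCi/well) was added at time zero, then 48 h incubation, freeze-thaw, harvest and scintillation counting. IC50 was taken by nonlinear regression against drug-free controls.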

[2] = system: Plasmodium falciparum; assay: Antiplasmodial activity against chloroquine-susceptible Plasmodium falciparum Voll infected in human erythrocytes assessed as inhibition of [3H]hypoxanthine uptake after 48 hrs; type: functional, organism-based; how it was run: as §1
[3] = system: Plasmodium falciparum; assay: Antiplasmodial activity against chloroquine-susceptible Plasmodium falciparum 8425 infected in human erythrocytes assessed as inhibition of [3H]hypoxanthine uptake after 48 hrs; type: functional, organism-based; how it was run: as §1
[4] = system: Plasmodium falciparum; assay: Antiplasmodial activity against chloroquine-susceptible Plasmodium falciparum L1 infected in human erythrocytes assessed as inhibition of [3H]hypoxanthine uptake after 48 hrs; type: functional, organism-based; how it was run: as §1
[5] = system: Plasmodium falciparum; assay: Antiplasmodial activity against chloroquine-susceptible Plasmodium falciparum PA infected in human erythrocytes assessed as inhibition of [3H]hypoxanthine uptake after 48 hrs; type: functional, organism-based; how it was run: as §1
[6] = system: Plasmodium falciparum; assay: Antiplasmodial activity against chloroquine-susceptible Plasmodium falciparum FCM29 infected in human erythrocytes assessed as inhibition of [3H]hypoxanthine uptake after 48 hrs; type: functional, organism-based; how it was run: as §1
[7] = system: Plasmodium falciparum; assay: Antiplasmodial activity against chloroquine-susceptible Plasmodium falciparum 3D7 infected in human erythrocytes assessed as inhibition of [3H]hypoxanthine uptake after 48 hrs; type: functional, organism-based
How it was run: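 Culture in RPMI 1640 with 10% human serum, 25 mM HEPES, 25 mM NaHCO3, A-positive blood, 10% O2/5% CO2/85% N2, 37 C. Isotopic microtest: 0.5% parasitemia, 1.5% hematocrit, 1 μCi tritiated hypoxanthine at time zero, 48 h; freeze-thaw lysis, filter harvest, scintillation count. IC50 = 50% uptake versus drug-free control, nonlinear regression of log dose-response curves.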

[8] = system: Plasmodium falciparum; assay: Antiplasmodial activity against chloroquine-susceptible Plasmodium falciparum FCR3 infected in human erythrocytes assessed as inhibition of [3H]hypoxanthine uptake after 48 hrs; type: functional, organism-based; how it was run: as §1
[9] = system: Plasmodium falciparum; assay: Antiplasmodial activity against chloroquine-susceptible Plasmodium falciparum W2 infected in human erythrocytes assessed as inhibition of [3H]hypoxanthine uptake after 48 hrs; type: functional, organism-based; how it was run: as §1
[10] = system: Plasmodium falciparum; assay: Antiplasmodial activity against chloroquine-susceptible Plasmodium falciparum D6 infected in human erythrocytes assessed as inhibition of [3H]hypoxanthine uptake after 48 hrs; type: functional, organism-based; how it was run: as §1
[11] = system: Plasmodium falciparum; assay: Antiplasmodial activity against chloroquine-susceptible Plasmodium falciparum K14 infected in human erythrocytes assessed as inhibition of [3H]hypoxanthine uptake after 48 hrs; type: functional, organism-based; how it was run: as §1
[12] = system: Plasmodium falciparum; assay: Antiplasmodial activity against chloroquine-susceptible Plasmodium falciparum Bres infected in human erythrocytes assessed as inhibition of [3H]hypoxanthine uptake after 48 hrs; type: functional, organism-based; how it was run: as §1
[13] = system: Plasmodium falciparum; assay: Antiplasmodial activity against chloroquine-resistant Plasmodium falciparum Dd2 infected in human erythrocytes assessed as inhibition of [3H]hypoxanthine uptake after 48 hrs; type: functional, organism-based
How it was run: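 Ring-stage infected erythrocytes (0.5% parasitemia, 2.5% hematocrit) exposed to compounds 48 h, then radioactive hypoxanthine 24 h; radioactivity in precipitable material taken as proliferation index for IC50.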

[14] = system: Nucleic Acid; assay: Binding affinity to pUC18 DNA containing 50% AT assessed as maximum melting temperature at 1 uM by spectrophotometry analysis; type: nucleic-acid assay
How it was run: (§2)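 Drug at 1 μM was mixed with DNA at 15 μM base pairs (15:1 bp:drug) in TE with 5 mM NaCl. Absorbance at 260 nm was recorded from 30-97 °C at 0.5 °C/min, with readings every 0.5 °C. Curves were normalized, smoothed and differentiated. Tmmax = derivative peak maximum; Tmint = middle of the integrated area; Tm1/2 = middle of the peak at half height.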

[15] = system: Nucleic Acid; assay: Binding affinity to pUC18 DNA containing 50% AT assessed as middle of the integrated surface melting temperature at 1 uM by spectrophotometry analysis; type: nucleic-acid assay; how it was run: as §2
[16] = system: Plasmodium falciparum; assay: Antiplasmodial activity against chloroquine-susceptible Plasmodium falciparum NF54 infected in human erythrocytes assessed as inhibition of [3H]hypoxanthine uptake after 48 hrs; type: functional, organism-based
How it was run: (§3)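 Asynchronous ring-stage cultures in human A Rh+ erythrocytes (RPMI 1640, HEPES, NaHCO3, hypoxanthine, 0.5% Albumax II, 5% CO2, 37 C), 1% parasitemia; top final drug concentration 30 μM. After 24 h, [3H]-hypoxanthine (0.2 μCi/well) added, further 48 h incubation; plates freeze-thawed, harvested, uptake counted; IC50 calculated.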

[17] = system: Nucleic Acid; assay: Binding affinity to polydAdT DNA containing 100% AT assessed as middle of the peak at half height melting temperature at 1 uM by spectrophotometry analysis; type: nucleic-acid assay; how it was run: as §2
[18] = system: Nucleic Acid; assay: Binding affinity to polydAdT DNA containing 100% AT assessed as middle of the integrated surface melting temperature at 1 uM by spectrophotometry analysis; type: nucleic-acid assay; how it was run: as §2
[19] = target: Nucleic Acid; assay: Binding affinity to pUC18 DNA at pH 7.5 by UV-Vis spectrophotometry analysis; type: nucleic-acid assay
How it was run: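 A 10 μM drug solution was titrated at room temperature with linearized pUC18 DNA (50% AT), 0.1-50 μM base pairs final. Buffer was TE (10 mM Tris-HCl, 0.1 mM EDTA) with 5 mM NaCl, ionic strength 12 mM. UV-Vis absorption spectra were recorded at 220-380 nm. Kd = DNA concentration at which half the drug is bound.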

[20] = system: Plasmodium falciparum; assay: Antiplasmodial activity against chloroquine, pyrimethamine, cycloguanil-resistant Plasmodium falciparum K1 infected in human erythrocytes assessed as inhibition of [3H]hypoxanthine uptake after 48 hrs; type: functional, organism-based; how it was run: as §3
[21] = system: NCH89; assay: Antiproliferative activity against human carmustine-resistant NCH-89 cells assessed as BrdU incorporation after 48 hrs; type: functional, cell-based; details: NCH89, 48 h
How it was run: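 NCH89 glioblastoma cells were seeded at 7 × 10^3 cells/well in replicate wells for 24 h. Compound was then added at 0.1-100 μM. After 48 h, BrdU was added at 100 μM final, and incorporation was detected with a BrdU labeling/detection kit.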

[22] = system: Nucleic Acid; assay: Binding affinity to polydAdT DNA containing 100% AT assessed as maximum melting temperature at 1 uM by spectrophotometry analysis; type: nucleic-acid assay; how it was run: as §2
[23] = target: Nucleic Acid; assay: Binding affinity to pUC18 DNA at pH 7.5 by spectrofluorimetry analysis; type: nucleic-acid assay
How it was run: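 A 1-10 μM drug solution was titrated at room temperature with linearized pUC18 DNA (50% AT), 0.1-50 μM base pairs final, in TE buffer with 5 mM NaCl (ionic strength 12 mM). Fluorescence used excitation at 320 nm and emission at 340-500 nm, corrected for buffer and instrument response. Kd = DNA concentration giving half-bound drug.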

[24] = system: Nucleic Acid; assay: Binding affinity to pUC18 DNA containing 50% AT assessed as middle of the peak at half height melting temperature at 1 uM by spectrophotometry analysis; type: nucleic-acid assay; how it was run: as §2
[25] = system: Plasmodium berghei; assay: Antiplasmodial activity against Plasmodium berghei ANKA infected in Swiss mice (Mus musculus) assessed as reduction of parasitaemia at 30 mg/kg, intraperitoneally; type: functional, organism-based; parameters: dose 30 mg/kg
How it was run: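 Swiss mice (18-20 g) infected intravenously on day 0 with 2 × 10^6 P. berghei ANKA parasitized red cells. Compound was freshly prepared in 10% DMSO in sterile PBS and given ip, first 2 h postinfection, then on days +1-3 (4-day suppressive test). On day +4, parasitemia was counted microscopically on Giemsa-stained tail-blood films.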

[26] = system: Mus musculus; assay: Toxicity in Plasmodium berghei ANKA-infected CD1 mice (Mus musculus) assessed as mortality at 30 mg/kg, intraperitoneally; type: organism-based; parameters: dose 30 mg/kg, route intraperitoneal; details: in vivo, ip
How it was run: (§4)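 Peters 4-day suppressive test, P. berghei ANKA: 18-20 g mice infected iv with 2 × 10^6 parasitized red cells day 0; compounds freshly made in 10% DMSO in sterile PBS, given ip from 2 h postinfection and on days 1-3; daily dose 30 mg/kg or 50 mg/kg; deaths recorded.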

[27] = system: Mus musculus; assay: Toxicity in ip dosed Swiss mouse assessed as mortality at 30 mg/kg, ip; type: organism-based; parameters: dose 30 mg/kg, route intraperitoneal; details: in vivo; how it was run: as §4
[28] = system: MRC5; assay: Cytotoxicity against human MRC5 after 3 days; type: cell-based; details: MRC5, 72 h
How it was run: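 MRC-5SV2 cells were grown in Earle's MEM with 5% FCSi and plated at about 10^4 cells/well. After 3 days of incubation, viability was read fluorimetrically with resazurin (ex 550/em 590 nm). Growth reduction was expressed relative to untreated control wells, and CC50 was derived.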

Compound	IC50 [1] [µM]	IC90 [1] [µM]	IC50 [2] [µM]	IC90 [2] [µM]	IC50 [3] [µM]	IC90 [3] [µM]	IC50 [4] [µM]	IC90 [4] [µM]	IC50 [5] [µM]	IC90 [5] [µM]	IC90 [6] [µM]	IC50 [7] [µM]	IC90 [7] [µM]	IC50 [8] [µM]	IC90 [8] [µM]	IC50 [9] [µM]	IC90 [9] [µM]	IC50 [10] [µM]	IC90 [10] [µM]	IC50 [11] [µM]	further results
CCNCc1cc(Nc2ccnc3cc(Cl)ccc23)ccc1O [DESETHYL AMODIAQUINE]	0.0912	0.144	0.0775	0.113	0.0264	0.0414	0.0861	0.125	0.0728	0.106	0.407	0.0195	0.0314	0.0791	0.13	0.146	0.202	0.0175	0.037	0.16	IC50 [6]: 0.318 µM; IC90 [11]: 0.22 µM; IC50 [12]: 0.1 µM; IC90 [12]: 0.143 µM
CN(C)CCC(NCCNc1ccnc2cc(Cl)ccc12)c1ccccc1 (configuration not stated)	0.0871	0.247	0.0652	0.144	0.0088	0.0169	0.0617	0.177	0.161	0.318	0.376	0.0081	0.0144	0.0644	0.196	0.0998	0.26	0.0122	0.0167	0.129	IC50 [13]: 0.0256 µM; Tm [14]: 74.4 °C; Tm [15]: 75.5 °C; IC50 [16]: 0.0071 µM; Tm [17]: 47.4 °C; Tm [18]: 47.1 °C; Kd [19]: 7 µM; IC50 [20]: 0.0619 µM; IC50 [6]: 0.244 µM; IC50 [21]: 7.3 µM; Tm [22]: 46.8 °C; Kd [23]: 8 µM; Tm [24]: 76.5 °C; IC90 [11]: 0.267 µM; Activity [25]: Active; Activity [26]: Toxic; IC50 [12]: 0.158 µM; IC90 [12]: 0.31 µM; Activity [27]: Toxic; IC50 [28]: 27 µM
C=C[C@H]1CN2CC[C@H]1C[C@H]2[C@H](O)c1ccnc2ccc(OC)cc12 [QUININE]	0.619	1.51	0.422	0.843	0.13	0.39	0.531	0.995	0.627	1.11	1.2	0.104	0.597	0.665	1.11	0.684	1.25	0.0618	0.465	0.495	IC90 [11]: 1.64 µM; IC50 [12]: 0.689 µM; IC90 [12]: 0.614 µM
